Measurements published in ChEMBL document CHEMBL5252510, “A Novel Potent Oral Series of VEGFR2 Inhibitors Abrogate Tumor Growth by Inhibiting Angiogenesis” (J Med Chem, 2016).
Activity calls are given as the source filed them. The calls are words filed in the database; no cut-off is given here.

Legend:
BN472 cell [1] = test: Antitumor activity against rat BN472 cell implanted in Brown-Norway rat assessed as reduction in perfused blood vessels at 3 mg/kg, po qd measured upto 14 days by Hoechst staining based microscopic analysis; assay type: functional, organism-based; conditions: time <= 14.0 day
Summary of the method: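 BN472-bearing Brown-Norway rats dosed orally; Hoechst dye i.v. shortly before sacrifice to mark perfused vessels; tumors cryosectioned at 10 micron, blocked in 10 % goat serum/0.1 % Triton X-100, stained with rabbit anti-Ki67 (1:200) or anti-caspase 3 (1:10) and fluorescent secondary antibodies; fluorescence microscopy.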

BN472 cell [2] = test: Induction of apoptosis in rat BN472 cell implanted in Brown-Norway rat assessed as effect on caspase 3 level at 3 mg/kg, po qd measured upto 14 days by microscopic analysis; assay type: functional, organism-based; conditions: time <= 14.0 day
Summary of the method: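 BN472 fragments were grown in mammary fat pads of female Brown-Norway rats and dosed orally for 14 days. Hoechst dye was given i.v. 2 min before sacrifice. Excised tumors were cut as 10 micron frozen sections, blocked with 10 % normal goat serum/0.1 % Triton X-100 and stained with rabbit anti-rat caspase 3 (1:10), then a TRITC or FITC secondary. Read by fluorescence microscopy.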

[3] = Clearance in OFA rat at 1 mg/kg, iv measured upto 24 hrs by HPLC/UV analysis; assay type: ADME, organism-based; conditions: in vivo
Summary of the method: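 Catheters were placed in the femoral artery and vein of female OFA rats, followed by 96 h recovery. IV doses went into the femoral vein: 2.5 mg/kg in ethanol/dimethylisosorbide/PEG400/5 % glucose (10/15/35/40), or 1 mg/kg in NMP/PEG200 (30:70). Plasma samples at 5, 15, 30 min and 1, 2, 4, 6, 8, 24 h. Parameters reported over 24 h. n=2–4.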

| clearance [3] [mL/min/kg] | SMILES | Activity (BN472 cell [1]) | Activity (BN472 cell [2]) |
| --- | --- | --- | --- |
| – | Nc1nccc(Oc2ccc3c(C(=O)Nc4ccc(F)c(C(F)(F)F)c4)cccc3c2)n1 | Active | Active |
| 3 | O=C(Nc1cccc(C(F)(F)F)c1)c1cccc2cc(Oc3cc(CO)ncn3)ccc12 [BFH-772] | – | – |
